From PMC2738596 (Biochimica et biophysica acta, 2008)
Entries after “also recorded” stand apart in the source; their conditions may differ. Read-outs that look alike come from different tables or passages of the source. Ends that are not written are not given here.

Tests used:
[1] = target: T1, cardiac RyR2 (Canis lupus familiaris, UniProt A0A8I3MT21); type: biochemical, dog
[2] = target: T1, cardiac RyR2; experiment: Induction of subconductance states; type: biochemical, dog
Summary of the method: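 Dog ventricular SR microsomes fused into PE/PS/PC (5:4:1) bilayers. Solutions: cis HEPES 250 mM/Tris 118 mM, trans HEPES 250 mM/Ca(OH)2 53 mM, pH 7.4. Cytosolic Ca2+ buffered with BAPTA/dibromo-BAPTA; Ca2+/caffeine-activated channel; peptide added cis. Four-minute records were filtered at 500 Hz (Vm ≥0) or 400 Hz (Vm <0). P_substate = substate time/total time, scored frame-by-frame (100 ms frames, events >3 ms) or from Gaussian-fitted all-points histograms. Paired t-test.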

[3] = target: ryanodine-modified RyR2 (Canis lupus familiaris, UniProt A0A8I3MT21); experiment: Peptide/IpTxA action on ryanodine-modified RyR2 in planar lipid bilayers; type: biochemical, dog
ryanodine-modified RyR2, sequence (A0A8I3MT21 1-4967): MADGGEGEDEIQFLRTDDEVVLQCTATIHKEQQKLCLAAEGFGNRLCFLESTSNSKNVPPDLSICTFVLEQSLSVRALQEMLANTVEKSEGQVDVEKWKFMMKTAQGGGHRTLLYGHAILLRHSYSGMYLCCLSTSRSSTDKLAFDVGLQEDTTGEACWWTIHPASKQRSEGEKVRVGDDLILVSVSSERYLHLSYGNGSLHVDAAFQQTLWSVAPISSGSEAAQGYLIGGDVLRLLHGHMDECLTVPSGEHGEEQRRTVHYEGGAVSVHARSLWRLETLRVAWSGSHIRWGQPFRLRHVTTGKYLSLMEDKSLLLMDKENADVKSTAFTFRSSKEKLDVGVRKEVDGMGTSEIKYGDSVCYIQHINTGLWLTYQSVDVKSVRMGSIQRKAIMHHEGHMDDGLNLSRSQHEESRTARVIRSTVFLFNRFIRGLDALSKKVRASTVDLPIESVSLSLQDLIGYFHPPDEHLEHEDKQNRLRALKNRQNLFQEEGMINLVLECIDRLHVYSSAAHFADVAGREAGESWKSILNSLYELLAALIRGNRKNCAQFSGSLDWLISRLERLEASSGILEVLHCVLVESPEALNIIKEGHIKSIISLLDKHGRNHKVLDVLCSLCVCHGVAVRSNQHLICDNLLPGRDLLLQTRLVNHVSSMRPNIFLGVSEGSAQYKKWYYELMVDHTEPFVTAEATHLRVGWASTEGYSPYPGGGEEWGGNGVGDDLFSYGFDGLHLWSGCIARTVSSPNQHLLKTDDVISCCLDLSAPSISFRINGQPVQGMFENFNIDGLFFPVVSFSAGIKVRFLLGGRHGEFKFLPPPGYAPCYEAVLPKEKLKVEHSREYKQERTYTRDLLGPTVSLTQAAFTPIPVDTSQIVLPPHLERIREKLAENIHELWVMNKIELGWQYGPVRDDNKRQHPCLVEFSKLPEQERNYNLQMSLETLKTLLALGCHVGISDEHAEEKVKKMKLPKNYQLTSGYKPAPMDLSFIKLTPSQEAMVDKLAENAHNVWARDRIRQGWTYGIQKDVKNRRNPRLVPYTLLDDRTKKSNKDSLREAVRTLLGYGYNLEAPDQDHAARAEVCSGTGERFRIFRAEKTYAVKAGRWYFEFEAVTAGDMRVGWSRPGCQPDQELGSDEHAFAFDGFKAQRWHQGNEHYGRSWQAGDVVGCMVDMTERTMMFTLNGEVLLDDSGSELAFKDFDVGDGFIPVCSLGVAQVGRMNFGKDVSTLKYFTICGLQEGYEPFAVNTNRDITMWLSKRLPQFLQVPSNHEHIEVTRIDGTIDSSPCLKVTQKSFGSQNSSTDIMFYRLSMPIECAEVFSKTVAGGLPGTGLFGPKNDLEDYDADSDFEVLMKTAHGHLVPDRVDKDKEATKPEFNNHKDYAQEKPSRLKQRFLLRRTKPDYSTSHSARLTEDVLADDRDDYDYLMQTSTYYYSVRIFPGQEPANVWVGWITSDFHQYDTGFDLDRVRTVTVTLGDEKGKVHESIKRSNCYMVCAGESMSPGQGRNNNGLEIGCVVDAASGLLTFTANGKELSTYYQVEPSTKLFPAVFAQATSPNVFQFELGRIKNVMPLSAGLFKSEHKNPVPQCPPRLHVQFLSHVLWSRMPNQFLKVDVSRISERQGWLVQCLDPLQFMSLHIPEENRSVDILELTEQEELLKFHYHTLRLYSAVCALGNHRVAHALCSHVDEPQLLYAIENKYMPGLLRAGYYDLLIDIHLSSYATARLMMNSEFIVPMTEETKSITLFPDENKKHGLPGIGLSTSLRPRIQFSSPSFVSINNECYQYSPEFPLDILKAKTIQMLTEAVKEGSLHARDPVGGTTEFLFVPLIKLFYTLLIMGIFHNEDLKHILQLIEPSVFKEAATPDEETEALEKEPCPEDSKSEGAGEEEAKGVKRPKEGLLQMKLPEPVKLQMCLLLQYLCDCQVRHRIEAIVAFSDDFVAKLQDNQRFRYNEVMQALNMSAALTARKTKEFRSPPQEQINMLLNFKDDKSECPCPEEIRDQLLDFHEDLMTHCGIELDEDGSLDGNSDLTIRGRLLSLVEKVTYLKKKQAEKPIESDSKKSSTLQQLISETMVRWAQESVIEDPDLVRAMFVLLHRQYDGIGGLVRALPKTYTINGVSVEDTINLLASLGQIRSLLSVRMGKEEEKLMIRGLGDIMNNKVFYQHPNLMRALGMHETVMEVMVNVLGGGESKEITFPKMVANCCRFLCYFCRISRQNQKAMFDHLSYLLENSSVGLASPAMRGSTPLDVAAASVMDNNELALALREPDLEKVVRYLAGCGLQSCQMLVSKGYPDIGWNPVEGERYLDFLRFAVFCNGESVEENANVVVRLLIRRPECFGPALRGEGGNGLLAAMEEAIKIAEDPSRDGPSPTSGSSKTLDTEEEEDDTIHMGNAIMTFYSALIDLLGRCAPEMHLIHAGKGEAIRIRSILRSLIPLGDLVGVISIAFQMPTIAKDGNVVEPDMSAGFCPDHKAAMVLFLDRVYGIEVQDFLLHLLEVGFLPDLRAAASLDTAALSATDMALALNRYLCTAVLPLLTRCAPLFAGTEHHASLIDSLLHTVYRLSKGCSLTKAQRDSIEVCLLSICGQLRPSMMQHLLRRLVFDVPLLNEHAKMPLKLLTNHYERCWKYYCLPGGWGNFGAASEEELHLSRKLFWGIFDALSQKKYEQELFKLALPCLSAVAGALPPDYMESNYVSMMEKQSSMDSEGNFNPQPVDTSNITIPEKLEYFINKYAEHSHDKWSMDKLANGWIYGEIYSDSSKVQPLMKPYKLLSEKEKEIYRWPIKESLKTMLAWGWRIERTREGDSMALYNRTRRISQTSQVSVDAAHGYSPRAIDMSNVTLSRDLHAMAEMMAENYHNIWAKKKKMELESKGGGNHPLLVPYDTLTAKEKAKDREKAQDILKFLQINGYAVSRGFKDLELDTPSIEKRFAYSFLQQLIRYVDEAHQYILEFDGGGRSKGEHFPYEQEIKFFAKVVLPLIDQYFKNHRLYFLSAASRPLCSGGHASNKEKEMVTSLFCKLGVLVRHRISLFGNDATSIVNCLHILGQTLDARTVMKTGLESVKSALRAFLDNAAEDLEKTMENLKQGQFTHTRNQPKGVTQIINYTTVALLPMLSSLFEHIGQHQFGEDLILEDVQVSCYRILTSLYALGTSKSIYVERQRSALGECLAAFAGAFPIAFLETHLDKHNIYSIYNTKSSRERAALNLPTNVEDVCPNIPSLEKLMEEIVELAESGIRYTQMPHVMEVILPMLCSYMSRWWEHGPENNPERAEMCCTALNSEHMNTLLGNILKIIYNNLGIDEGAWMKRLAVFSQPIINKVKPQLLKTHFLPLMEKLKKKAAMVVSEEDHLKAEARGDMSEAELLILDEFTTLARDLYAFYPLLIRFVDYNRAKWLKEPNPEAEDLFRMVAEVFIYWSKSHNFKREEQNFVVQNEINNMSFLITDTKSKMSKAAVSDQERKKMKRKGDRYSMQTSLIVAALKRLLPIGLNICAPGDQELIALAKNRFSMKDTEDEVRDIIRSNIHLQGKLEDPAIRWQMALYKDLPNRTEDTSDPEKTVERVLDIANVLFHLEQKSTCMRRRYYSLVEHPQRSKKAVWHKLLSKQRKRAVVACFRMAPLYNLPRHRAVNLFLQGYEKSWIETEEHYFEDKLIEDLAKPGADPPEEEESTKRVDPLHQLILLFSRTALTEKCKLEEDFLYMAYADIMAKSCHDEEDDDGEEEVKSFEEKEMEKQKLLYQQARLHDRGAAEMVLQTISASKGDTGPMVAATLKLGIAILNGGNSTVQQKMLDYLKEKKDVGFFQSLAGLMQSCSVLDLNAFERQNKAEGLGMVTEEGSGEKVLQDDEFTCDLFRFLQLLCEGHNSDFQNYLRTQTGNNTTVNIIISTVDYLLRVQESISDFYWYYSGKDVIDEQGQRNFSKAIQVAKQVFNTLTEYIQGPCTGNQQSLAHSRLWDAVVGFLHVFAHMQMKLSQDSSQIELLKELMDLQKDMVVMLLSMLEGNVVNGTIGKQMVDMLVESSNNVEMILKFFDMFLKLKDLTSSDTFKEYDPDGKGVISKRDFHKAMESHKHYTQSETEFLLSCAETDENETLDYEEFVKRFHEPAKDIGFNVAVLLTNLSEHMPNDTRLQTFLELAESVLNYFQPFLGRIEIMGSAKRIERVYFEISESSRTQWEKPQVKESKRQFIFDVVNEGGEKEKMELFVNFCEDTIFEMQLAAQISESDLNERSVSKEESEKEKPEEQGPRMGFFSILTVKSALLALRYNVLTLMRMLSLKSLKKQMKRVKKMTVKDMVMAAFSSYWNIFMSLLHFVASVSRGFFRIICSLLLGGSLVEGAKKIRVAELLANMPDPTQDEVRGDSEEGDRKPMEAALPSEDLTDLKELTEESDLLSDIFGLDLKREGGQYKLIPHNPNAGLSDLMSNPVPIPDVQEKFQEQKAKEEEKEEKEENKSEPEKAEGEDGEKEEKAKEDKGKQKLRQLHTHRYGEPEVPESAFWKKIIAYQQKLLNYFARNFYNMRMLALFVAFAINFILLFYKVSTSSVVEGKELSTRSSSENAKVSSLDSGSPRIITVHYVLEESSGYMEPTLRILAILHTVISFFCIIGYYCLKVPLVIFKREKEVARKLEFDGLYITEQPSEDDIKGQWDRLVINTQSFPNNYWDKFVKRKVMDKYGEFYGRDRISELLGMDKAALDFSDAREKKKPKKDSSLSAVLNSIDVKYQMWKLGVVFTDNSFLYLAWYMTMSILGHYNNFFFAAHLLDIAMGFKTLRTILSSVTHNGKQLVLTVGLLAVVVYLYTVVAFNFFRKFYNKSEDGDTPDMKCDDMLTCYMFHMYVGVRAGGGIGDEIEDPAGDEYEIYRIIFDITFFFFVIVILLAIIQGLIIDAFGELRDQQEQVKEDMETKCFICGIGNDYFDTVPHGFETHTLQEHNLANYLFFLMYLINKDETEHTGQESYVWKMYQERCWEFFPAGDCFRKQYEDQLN

[4] = tested on: RyR2 with IpTxA; experiment: Interaction of peptides with IpTxA-modified RyR2 in planar lipid bilayers; type: biochemical, dog; settings: for apparent dissociation constant from RyR2 (1/dwell time): 500 µM KIFMK
Summary of the method: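 Dog cardiac RyR2 was recorded in planar bilayers with HEPES-Ca2+ trans and HEPES-Tris cis at pH 7.4, Ca2+/caffeine-activated, with cytosolic IpTxA at 50 nM and Vm +10 mV. Peptide was then added cis. Block events (dwell time, number, P_block = fraction of time at baseline) were scored frame-by-frame on 4-min records, separately during full openings and during IpTxA-induced substates. Means ± S.E.M.; paired t-test.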

[5] = target: RyR2 (ryanodol-modified) (Canis lupus familiaris, UniProt A0A8I3MT21); type: biochemical, dog; settings: for probability of ryanodol-induced modification: n=5 paired (Fig. 6)
RyR2 (ryanodol-modified), sequence (A0A8I3MT21 1-4967): as above

[6] = tested on: SR microsomes; settings: ref [19], [26], [55]; cited from earlier work
[7] = tested on: RyRs; settings: ryanodine locks channels open; ref [3], [45]; cited from earlier work
[8] = 500 µM KIFMK, frame by frame analysis
[9] = Shaker B 2 µM n=4, KIFMK 500 µM n=8
[10] = IpTxA plus ryanodol, +10 mV, 40 min
[11] = ryanodol, control before IpTxA (Fig. 7A, B)

T1 sequence (A0A8I3MT21 1-4967): as above

Q: With `CC[C@H](C)[C@H](NC(=O)[C@H](CCCCN)NC(C)=O)C(=O)N[C@@H](Cc1ccccc1)C(=O)N[C@@H](CCSC)C(=O)N[C@@H](CCCCN)C(N)=O` [KIFMK, acetyl-KIFMK-amide] as the compound, how does the “duration of block events” value ([1]; 0 mV) read?
A: intermediate duration

Q: And the “mean duration of block events” value ([1]; 0 mV, Peptide A n=4, KIFMK n=6, mean ± SEM)?
A: 5.3 ± 0.3 ms

Q: And the “d (fraction of the membrane potential acting at the site)” value ([1]; Woodhull fit, z = 6 Peptide A, 7 Shaker B, 2 KIFMK)?
A: 1.2 ± 0.3

Q: What about the “increase in frequency of substates” value ([2]; 500 µM KIFMK vs before addition, n=5 paired observations) of the same compound?
A: 37 ± 9 times

Q: And the “substate level 1, of full conductance” value [2, 8]?
A: ~ 27.3 ± 0.3%

Q: And the “substate level 2, of full conductance” value [2, 8]?
A: ~48.6 ± 0.7%

Q: What about the “substate level 3, of full conductance” value [2, 8] of the same compound?
A: ~72.3 ± 0.5%

Q: And the frequency of substates ([2]; 500 µM KIFMK, n=5 paired observations, control 0.9 ± 0.3)?
A: 22.1 ± 4.4 events/min

Q: And the “substate amplitude level 1, in the absence of ryanodine” value ([2]; KIFMK, n=8)?
A: 27 ± 1%

Q: What about the “substate amplitude level 3, in the absence of ryanodine” value ([2]; KIFMK, n=8) of the same compound?
A: 74 ± 2%

Q: And the “substate level, ~30% of full RyR2 conductance” value ([2]; discussion summary)?
A: ~ 30%

Q: And the “substate level, ~50% of full RyR2 conductance” value ([2]; discussion summary)?
A: ~50%

Q: What about the “substate level, ~70% of full RyR2 conductance” value ([2]; discussion summary) of the same compound?
A: ~70%

Q: What about the “predominant substate level, of the ryanodine-modified conductance” value ([3]; KIFMK 500 µM) of the same compound?
A: ~ 52%

Q: What about the block dwell time ([3]; KIFMK 500 µM, ryanodine-modified, n=6) of the same compound?
A: 29.9 ± 10.5 ms

Q: And the “increase of block dwell time with ryanodine” value ([3]; KIFMK 500 µM, n=6)?
A: 316 ± 62%

Q: And the “substate amplitude level 1, of full openings of ryanodine-modified channel” value [3, 9]?
A: 31 ± 1%

Q: What about the “substate amplitude level 2, of full openings of ryanodine-modified channel” value [3, 9] of the same compound?
A: 51 ± 1%

Q: And the “substate amplitude level 3, of full openings of ryanodine-modified channel” value [3, 9]?
A: 75 ± 1%

Q: What about the “decrease of probability of block on changing 0 mV to +20 mV” value ([3]; in the presence of ryanodine) of the same compound?
A: 83%

Q: What about the “decrease of probability of substates on changing 0 mV to +20 mV” value ([3]; in the presence of ryanodine) of the same compound?
A: 61%

Q: What about the “action during IpTxA-induced substates versus full openings” value ([4]; 50 nM IpTxA, +10 mV, Peptide A 20 µM, Shaker B 40 µM, KIFMK 500 µM) of the same compound?
A: able to block the IpTxA-modified channel; also recorded: the probability of blocking the channels was significantly lower during IpTxA-induced substates than during full openings

Q: And the “apparent dissociation constant from RyR2 (1/dwell time)” value ([4]; during IpTxA substates, 50 nM IpTxA, +10 mV)?
A: 3.1 s⁻¹

Q: And the “apparent dissociation constant from RyR2 (1/dwell time)” value ([4]; during full openings, 50 nM IpTxA, +10 mV)?
A: 166 s⁻¹

Q: And the “action during IpTxA-ryanodine sub-substates” value ([4]; ryanodine-modified RyR2 with IpTxA, results not shown)?
A: only induced some block events

Q: Which “Po with Ca2+ and caffeine” value ([1]; most channels, Ca2+ 10 µM + caffeine 5 mM, before peptides) does the source give for `Cn1c(=O)c2c(ncn2C)n(C)c1=O` [caffeine] here?
A: > 0.9

Q: Which “probability of R (ryanodol alone) after IpTxA” value ([5]; 50 nM IpTxA) does the source give for `CC(C)[C@@]1(O)[C@@H](O)[C@@]2(O)[C@@]3(C)C[C@]4(O)O[C@@]5([C@H](O)[C@@H](C)CC[C@]35O)[C@@]2(O)[C@]14C` [ryanodol] here?
A: decreased dramatically

Q: What about the “probability of ryanodol-induced modification” value ([5]; 20 µM ryanodol, 0 mV, before Peptide A) of the same compound?
A: 0.58 ± 0.04

Q: What about the “probability of ryanodol-induced modification” value ([5]; 20 µM ryanodol, 0 mV, with 5 µM Peptide A) of the same compound?
A: 0.76 ± 0.05

Q: And the “action on ryanodol-modified RyR2 or on ryanodol binding” value ([5]; 20 µM ryanodol, 5 µM Peptide A, 0 mV)?
A: increased dwell times for ryanodol-modified states

Q: What about the “number of R substate events” value [5, 10] of the same compound?
A: 98 events

Q: And the “number of transitions R→Open” value [5, 10]?
A: 5 times

Q: What about the “number of transitions i→R+i” value [5, 10] of the same compound?
A: 6 times

Q: And the “decrease of probability of ryanodol modification from 0 to +20 mV” value ([5]; n=6)?
A: 52 ± 11%

Q: And the “relative rate of transition i→R+i” value ([5]; ryanodol binding to IpTxA-modified channel, +10 mV)?
A: 14.6

Q: And the “relative rate of transition Open→R” value ([5]; ryanodol binding to open channel, +10 mV)?
A: 130

Q: And the “relative rate of transition R+i→i” value ([5]; ryanodol dissociation with IpTxA bound, +10 mV)?
A: 144

Q: And the “preferred sequence of binding Open→R→R+i, share of cases” value ([5]; ryanodol first, then IpTxA, +10 mV)?
A: 93%

Q: What about the “probability of full opening” value [5, 11] of the same compound?
A: ~ 80%

Q: And the “probability of ryanodol state” value [5, 11]?
A: ~ 20%

Q: And the “total probability of ryanodol binding (R and R+i), increased” value ([5]; with 50 nM IpTxA, all voltages tested but +30 mV)?
A: ~ 40%

Q: Which “[3H] ryanodine binding to SR microsomes” value [6] does the source give for TSAQKAKAEERKRRKMSRGL [Peptide A] here?
A: enhances [^3H] ryanodine binding to SR microsomes

Q: What does the source list for ryanodine?
A: effect of ryanodine on channel gating ([3]; 2 µM ryanodine): channels are locked open; closures are brief and extremely rare; slope conductance of modified state, of full openings [7]: ~ 40%
